This is an account of results in ChEMBL document CHEMBL4376844, “A Novel Decalin-Based Bicyclic Scaffold for FKBP51-Selective Ligands” (J Med Chem, 2020).

Active and inactive are the calls of the source. The calls are words filed in the database; no cut-off is given here.

Data set [1] relates to KB. Briefly: Induction of apoptosis in human KB/HeLa cells overexpressing FKBP51 assessed as viable cells at 25 uM incubated for 40 hrs by AnnexinV-FITC and propidium iodide staining based flow cytometry analysis (reference value: 87.7%). The settings on record: read-out: Activity. Format: functional. On the technique in general: In flow cytometry, cells or beads pass a laser one at a time.

For data set [2], the system named is KB. In words: Induction of apoptosis in human KB/HeLa cells overexpressing FKBP51 assessed as viable cells at 50 uM incubated for 40 hrs by AnnexinV-FITC and propidium iodide staining based flow cytometry analysis (reference value: 87.7%). It counts as functional. Conditions: read-out: Activity.
Data set [3] concerns KB. Briefly: Induction of apoptosis in human KB/HeLa cells overexpressing FKBP51 assessed as early apoptotic cells at 12 uM incubated for 40 hrs by AnnexinV-FITC and propidium iodide staining based flow cytometry analysis (reference value: 3.5%). It counts as functional.
Data set [4] has as its system KB. In words: Induction of apoptosis in human KB/HeLa cells overexpressing FKBP51 assessed as late apoptotic cells at 12 uM incubated for 40 hrs by AnnexinV-FITC and propidium iodide staining based flow cytometry analysis (reference value: 3.4%). It counts as functional.
The target of data set [5] is T1, Peptidyl-prolyl cis-trans isomerase FKBP5 (Homo sapiens, UniProt Q13451).
T1 sequence (Q13451 whole entry): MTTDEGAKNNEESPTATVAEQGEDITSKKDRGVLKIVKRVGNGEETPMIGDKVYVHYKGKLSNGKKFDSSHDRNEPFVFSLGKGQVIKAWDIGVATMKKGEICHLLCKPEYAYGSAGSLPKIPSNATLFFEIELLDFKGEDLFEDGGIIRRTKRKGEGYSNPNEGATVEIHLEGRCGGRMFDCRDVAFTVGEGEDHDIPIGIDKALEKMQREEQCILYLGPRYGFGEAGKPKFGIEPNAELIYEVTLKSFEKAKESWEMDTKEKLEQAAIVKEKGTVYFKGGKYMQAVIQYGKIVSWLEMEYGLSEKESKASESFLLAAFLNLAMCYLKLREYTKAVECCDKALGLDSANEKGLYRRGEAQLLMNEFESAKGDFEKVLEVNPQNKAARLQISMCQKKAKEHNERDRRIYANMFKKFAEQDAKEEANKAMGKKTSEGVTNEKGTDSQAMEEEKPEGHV
In words: Inhibition of human full length N-terminal His-tagged/C-terminal FLAG tagged FKBP51 expressed in Escherichia coli BL21 (DE3) cells incubated for 30 mins by competitive fluorescence polarization assay.

The test system of data set [6] is KB. In words: Induction of apoptosis in human KB/HeLa cells overexpressing FKBP51 assessed as necrotic cells at 25 uM incubated for 40 hrs by AnnexinV-FITC and propidium iodide staining based flow cytometry analysis (reference value: 5.4%). Format: functional.
In data set [7] the test system is KB. In words: Induction of apoptosis in human KB/HeLa cells overexpressing FKBP51 assessed as viable cells at 12 uM incubated for 40 hrs by AnnexinV-FITC and propidium iodide staining based flow cytometry analysis (reference value: 87.7%). It counts as functional. The settings on record: read-out: Activity.
The test system of data set [8] is KB. Briefly: Induction of apoptosis in human KB/HeLa cells overexpressing FKBP51 assessed as late apoptotic cells at 25 uM incubated for 40 hrs by AnnexinV-FITC and propidium iodide staining based flow cytometry analysis (reference value: 3.4%). Format: functional.
For data set [9], the system named is KB. Briefly: Cytotoxicity against human KB/HeLa cells overexpressing FKBP51 assessed as induction of cell death by measuring hypodiploid cells at 1 uM incubated for 72 hrs by propidium iodide based flow cytometry analysis (reference value: 4.7%). It counts as functional.
In data set [10] the test system is KB. In words: Induction of apoptosis in human KB/HeLa cells overexpressing FKBP51 assessed as early apoptotic cells at 50 uM incubated for 40 hrs by AnnexinV-FITC and propidium iodide staining based flow cytometry analysis (reference value: 3.5%). Format: functional.
The target of data set [11] is T2, Peptidyl-prolyl cis-trans isomerase FKBP4 (Homo sapiens, UniProt Q02790).
T2 sequence (Q02790 whole entry): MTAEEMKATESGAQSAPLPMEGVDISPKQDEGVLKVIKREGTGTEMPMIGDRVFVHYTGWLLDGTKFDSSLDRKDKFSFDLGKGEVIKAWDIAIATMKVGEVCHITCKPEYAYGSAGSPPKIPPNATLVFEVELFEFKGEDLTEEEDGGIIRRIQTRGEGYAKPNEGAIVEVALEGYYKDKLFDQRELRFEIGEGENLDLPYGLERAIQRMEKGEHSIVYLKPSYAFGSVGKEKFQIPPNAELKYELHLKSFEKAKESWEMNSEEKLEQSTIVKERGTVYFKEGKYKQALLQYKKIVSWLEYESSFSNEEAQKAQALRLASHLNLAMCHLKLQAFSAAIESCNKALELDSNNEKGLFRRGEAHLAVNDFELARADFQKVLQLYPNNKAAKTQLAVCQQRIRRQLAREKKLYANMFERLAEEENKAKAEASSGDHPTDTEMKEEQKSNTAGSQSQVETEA
Briefly: Inhibition of human full length N-terminal His-tagged/C-terminal FLAG tagged FKBP52 expressed in Escherichia coli BL21 (DE3) cells incubated for 30 mins by competitive fluorescence polarization assay. Conditions: 0.5 h. For orientation: In fluorescence polarisation assays a small probe gives low polarisation when free and higher when bound to something large.

In data set [12] the test system is KB. Briefly: Cytotoxicity against human KB/HeLa cells overexpressing FKBP51 assessed as induction of cell death by measuring hypodiploid cells at 20 uM incubated for 72 hrs by propidium iodide based flow cytometry analysis (reference value: 4.7%). It counts as functional.
In data set [13] the test system is KB. In words: Cytotoxicity against human KB/HeLa cells overexpressing FKBP51 assessed as induction of cell death by measuring hypodiploid cells at 6 uM incubated for 72 hrs by propidium iodide based flow cytometry analysis (reference value: 4.7%). Format: functional.
For data set [14], the system named is KB. Briefly: Induction of apoptosis in human KB/HeLa cells overexpressing FKBP51 assessed as late apoptotic cells at 50 uM incubated for 40 hrs by AnnexinV-FITC and propidium iodide staining based flow cytometry analysis (reference value: 3.4%). It counts as functional.
Data set [15] deals with KB. Briefly: Induction of apoptosis in human KB/HeLa cells overexpressing FKBP51 assessed as early apoptotic cells at 25 uM incubated for 40 hrs by AnnexinV-FITC and propidium iodide staining based flow cytometry analysis (reference value: 3.5%). Format: functional.
The test system of another data set is HeLa. In words: Induction of apoptosis in human HeLa cells expressing low leves of FKBP51 at 50 uM incubated for 40 hrs by AnnexinV-FITC and propidium iodide staining based flow cytometry analysis. Format: functional, cell-based.
Data set [16] relates to KB. Briefly: Cytotoxicity against human KB/HeLa cells overexpressing FKBP51 assessed as induction of cell death by measuring hypodiploid cells at 60 uM incubated for 72 hrs by propidium iodide based flow cytometry analysis (reference value: 4.7%). Format: functional.
In data set [17] the test system is KB. Briefly: Induction of apoptosis in human KB/HeLa cells overexpressing FKBP51 assessed as necrotic cells at 50 uM incubated for 40 hrs by AnnexinV-FITC and propidium iodide staining based flow cytometry analysis (reference value: 5.4%). It counts as functional.
Data set [18] relates to KB. In words: Induction of apoptosis in human KB/HeLa cells overexpressing FKBP51 assessed as increase in early apoptotic cells incubated for 40 hrs by annexin V and propidium iodide based flow cytometry analysis. It counts as functional, cell-based.
The subject of data set [19] is KB. Briefly: Cytotoxicity against human KB/HeLa cells overexpressing FKBP51 assessed as induction of cell death incubated for 72 hrs by propidium iodide based flow cytometry analysis. Format: functional. A digest of the protocol: (§1)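 KB cells exposed to a range of compound doses for 72 h. 1×10^5 cells washed in PBS, then permeabilized in 0.1% sodium citrate, 0.1% Triton X-100 and 50 µg/mL propidium iodide for 30 min at 4°C in the dark. Nuclear DNA content read by flow cytometry on a log scale with debris gated out by forward scatter; % hypodiploid nuclei taken as dead cells. Four experiments, each in triplicate.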

For data set [20], the system named is KB. Briefly: Induction of apoptosis in human KB/HeLa cells overexpressing FKBP51 assessed as necrotic cells at 12 uM incubated for 40 hrs by AnnexinV-FITC and propidium iodide staining based flow cytometry analysis (reference value: 5.4%). Format: functional.
The target of another data set is Cytochrome P450 3A4 (Homo sapiens, UniProt P08684). In words: Inhibition of CYP3A4 (unknown origin). It counts as ADME.
Data set [21] concerns KB. Briefly: Cytotoxicity against human KB/HeLa cells overexpressing FKBP51 assessed as cell death up to 60 uM incubated for 72 hrs by propidium iodide staining based flow cytometry analysis. Format: functional. A digest of the protocol:
as §1

Data set [22] addresses T3, Peptidyl-prolyl cis-trans isomerase FKBP5 (Homo sapiens) (UniProt Q13451).
T3 sequence (whole entry): T1 sequence (Q13451 whole entry)
In words: Inhibition of human full length N-terminal His-tagged/C-terminal FLAG tagged FKBP51 expressed in Escherichia coli BL21 (DE3) cells at >=10 uM incubated for 30 mins by competitive fluorescence polarization assay.

Data set [23] is described as follows: Solubility of compound. It counts as physicochemical.
Data set [24] concerns KB. Briefly: Induction of apoptosis in human KB/HeLa cells overexpressing FKBP51 assessed as viable cells at 1 uM incubated for 40 hrs by AnnexinV-FITC and propidium iodide staining based flow cytometry analysis (reference value: 87.7%). It counts as functional. Conditions: read-out: Activity.
Data set [25] relates to KB. Briefly: Induction of apoptosis in human KB/HeLa cells overexpressing FKBP51 assessed as necrotic cells at 1 uM incubated for 40 hrs by AnnexinV-FITC and propidium iodide staining based flow cytometry analysis (reference value: 5.4%). Format: functional.
In data set [26] the test system is KB. Briefly: Induction of apoptosis in human KB/HeLa cells overexpressing FKBP51 assessed as early apoptotic cells at 1 uM incubated for 40 hrs by AnnexinV-FITC and propidium iodide staining based flow cytometry analysis (reference value: 3.5%). It counts as functional.
Data set [27] relates to KB. In words: Induction of apoptosis in human KB/HeLa cells overexpressing FKBP51 assessed as late apoptotic cells at 1 uM incubated for 40 hrs by AnnexinV-FITC and propidium iodide staining based flow cytometry analysis (reference value: 3.4%). It counts as functional.

Chain of Cytochrome P450 3A4 (P08684 whole entry): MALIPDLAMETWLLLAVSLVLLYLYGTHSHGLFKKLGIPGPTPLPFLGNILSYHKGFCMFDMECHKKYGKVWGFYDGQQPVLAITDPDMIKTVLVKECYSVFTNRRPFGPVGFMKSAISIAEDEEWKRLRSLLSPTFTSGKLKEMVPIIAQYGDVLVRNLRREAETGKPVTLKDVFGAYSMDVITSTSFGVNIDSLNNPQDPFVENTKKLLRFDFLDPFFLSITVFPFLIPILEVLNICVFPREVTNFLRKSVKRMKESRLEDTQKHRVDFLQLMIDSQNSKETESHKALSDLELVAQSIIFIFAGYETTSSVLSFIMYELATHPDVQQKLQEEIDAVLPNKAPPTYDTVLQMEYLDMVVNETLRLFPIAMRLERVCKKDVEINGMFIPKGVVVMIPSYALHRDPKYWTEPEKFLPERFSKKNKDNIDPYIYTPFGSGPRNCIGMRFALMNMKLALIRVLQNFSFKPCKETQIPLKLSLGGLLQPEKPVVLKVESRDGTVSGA

Consider `COc1ccc(CCC(OC(=O)C2CCCCN2C(=O)[C@@H]2C[C@@H](O)[C@@H](O)[C@@H]3CCCC[C@H]32)c2cccc(OCCN3CCOCC3)c2)cc1OC` (single isomer, unassigned), for which the viability at 25 µM in the data set with KB [1] came to 72.5%. Further, in the data set on KB [2], the viability at 50 µM is 58.9%. Besides, the Activity came out at 10.1% in the data set with KB [3]; 6.6% in the data set on KB [4]; 6.8% in the data set on KB [6]; 9.6% in the data set with KB [8]; 5.6% in the data set on KB [9]; 21.7% in the data set on KB [10]. For the same compound, the Activity in the data set with KB [12] worked out at 15.3%; in the data set with KB [13] it was 11.6%; in the data set with KB [14], 11.4%; in the data set on KB [15], 11.1%; with KB [16] it was 26.1%; in the data set with KB [17], 8.1%. Besides, the values for the Activity entry with KB [18], in the data set with KB [19] and in the data set with KB [20] were “Dose-dependent effect”, “Dose-dependent effect” and 9.6%, respectively. In data set [5], this compound registered a Ki of 0.28 µM. In addition, the viability at 12 µM in the data set with KB [7] was 73.7%. Further, the “inhibition (INH)” value in data set [11] is reported as “Not Active”. Besides, the result with HeLa was Active.

`COc1ccc(CC[C@@H](OC(=O)[C@@H]2CCCCN2C(=O)[C@@H]2CCC[C@@H]3CCCC[C@H]32)c2cccc(OCC(=O)O)c2)cc1OC`: the Ki in data set [5] is 0.81 µM. In [11], the “inhibition (INH)” value is “Not Active”. It took 8.4 µM to reach half-maximal inhibition on Cytochrome P450 3A4 (IC50).

For `COc1ccc(CC[C@@H](OC(=O)[C@@H]2CCCCN2C(=O)c2cccc3ccccc23)c2cccc(OCC(=O)O)c2)cc1OC`, in the data set with KB [21], the outcome was inactive. Besides, the inhibition entry in data set [22] was “inactive”. In addition, in data set [23], the solubility was more than 10 µM.

For `COc1ccc(CC[C@@H](OC(=O)[C@@H]2CCCCN2C(=O)[C@H](c2cc(OC)c(OC)c(OC)c2)C2CCCCC2)c2cccc(OCC(=O)O)c2)cc1OC`, the viability at 1 µM in the data set on KB [24] worked out at 65.1%. The Activity with KB [25] is recorded as 2.1%; with KB [26], 20.2%; with KB [27], 12.6%.

As to `COc1ccc(CC[C@@H](OC(=O)[C@@H]2CCCCN2C(=O)c2nccc3ccccc23)c2cccc(OCC(=O)O)c2)cc1OC`, in [22], the inhibition entry was “inactive”. For the same compound, in data set [23], the solubility is more than 10 µM.

On to `COc1ccc(CC[C@@H](OC(=O)[C@@H]2CCCCN2C(=O)c2cccc3cccnc23)c2cccc(OCC(=O)O)c2)cc1OC`, for which the inhibition result in data set [22] is “inactive”. Also, the solubility in [23] was more than 10 µM.

Turning to `COc1ccc(CC[C@@H](OC(=O)[C@@H]2CCCCN2C(=O)C2=CCc3ccccc32)c2cccc(OCC(=O)O)c2)cc1OC`, in data set [22], the inhibition result was “inactive”. Besides, the solubility in data set [23] is more than 10 µM.

A word on the Ki: it is the dissociation constant of the complex between target and ligand, obtained from inhibition or displacement. One may read the IC50 as the point on the concentration scale where inhibition reaches its midpoint. One may read the solubility as how much of the substance goes into solution per volume. A low value points to little dissolved substance.
